For assay [1], the target named is T1, Sialic acid-binding Ig-like lectin 7 (Homo sapiens, UniProt Q9Y286). Put plainly: Binding affinity to recombinant human Fc-fused siglec-7 after 1 hr by fluorescence based glycan microarray analysis. The procedure, abridged: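 Surface KD determination on the same glycan microarray. Fc-Siglec-7 was applied at 0.735–588 nM (13 concentrations) for 1 h at rt and washed with PBST, then detected with anti-human IgG-Cy3 (10 µg/mL) for 0.5 h. Fluorescence was plotted against Siglec concentration and fitted to y = Bmax·x/(KD + x).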

For assay [2], the target named is T1, Sialic acid-binding Ig-like lectin 7. Put plainly: Binding affinity to recombinant human Fc-fused siglec-7 expressed in CHO cells measured over 180 secs. The class given is cell-based.
The target in assay [3] is T2, Sialic acid-binding Ig-like lectin 14 (Homo sapiens) (UniProt Q08ET2).
T2 sequence (whole entry): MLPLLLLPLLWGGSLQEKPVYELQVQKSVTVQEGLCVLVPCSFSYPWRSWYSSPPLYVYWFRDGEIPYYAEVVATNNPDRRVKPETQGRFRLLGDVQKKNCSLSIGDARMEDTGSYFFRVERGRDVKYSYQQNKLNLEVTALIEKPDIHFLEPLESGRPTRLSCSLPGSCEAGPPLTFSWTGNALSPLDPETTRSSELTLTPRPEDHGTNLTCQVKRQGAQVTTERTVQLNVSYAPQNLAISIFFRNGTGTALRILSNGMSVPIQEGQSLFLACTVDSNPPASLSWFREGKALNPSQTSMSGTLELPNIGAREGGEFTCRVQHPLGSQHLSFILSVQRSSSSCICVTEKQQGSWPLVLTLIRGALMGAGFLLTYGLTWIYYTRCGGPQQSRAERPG
Put plainly: Binding affinity to recombinant human Fc-fused siglec-14 by fluorescence based glycan microarray analysis. The procedure, abridged:
(§1)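 Azidoglycans CuAAC-coupled onto alkyne-modified glass (10% zwitterionic silane mix), five replicate spots each, remaining alkynes capped with azido-ethylene glycol. Slides blocked 0.5 h in 3% BSA/PBS, then probed 1 h at rt with Fc-Siglec (10 µg/mL) premixed 1:1 with Fc-specific anti-human IgG-Cy3 (10 µg/mL) in PBS/0.1% BSA. After PBST washes, Cy3 fluorescence was scanned and averaged over replicates.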

Assay [4] concerns the target T1, Sialic acid-binding Ig-like lectin 7. Put plainly: Binding affinity to recombinant human Fc-fused siglec-7 by fluorescence based glycan microarray analysis. An outline of the steps: as §1
Assay [5] concerns the target Sialic acid-binding Ig-like lectin 9 (Homo sapiens) (UniProt Q9Y336). In words: Binding affinity to recombinant human Fc-fused siglec-9 by fluorescence based glycan microarray analysis. The procedure, abridged:
as §1

Assay [6] concerns the target T3, Sialic acid-binding Ig-like lectin 15 (Homo sapiens) (UniProt Q6ZMC9).
T3 sequence (whole entry): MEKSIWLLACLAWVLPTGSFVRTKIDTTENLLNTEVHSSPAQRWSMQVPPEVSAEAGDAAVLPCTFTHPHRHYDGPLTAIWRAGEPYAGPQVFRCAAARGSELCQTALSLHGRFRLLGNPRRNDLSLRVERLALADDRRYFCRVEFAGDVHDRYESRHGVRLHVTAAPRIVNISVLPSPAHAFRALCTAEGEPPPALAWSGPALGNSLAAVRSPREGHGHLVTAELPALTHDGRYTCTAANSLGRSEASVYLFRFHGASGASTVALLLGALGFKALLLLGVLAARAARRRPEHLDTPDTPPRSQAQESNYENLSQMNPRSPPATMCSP
Put plainly: Binding affinity to recombinant human Fc-fused siglec-15 by fluorescence based glycan microarray analysis. An outline of the steps: as §1

For assay [7], the target named is B-cell receptor CD22 (Homo sapiens) (UniProt P20273). In words: Binding affinity to recombinant human Fc-fused siglec-2 by fluorescence based glycan microarray analysis. An outline of the steps: as §1

Activity calls are given as the source filed them. The calls are words filed in the database; no cut-off is given here.

Sialic acid-binding Ig-like lectin 9 (Homo sapiens), sequence (Q9Y336 whole entry, the tested form may be a part): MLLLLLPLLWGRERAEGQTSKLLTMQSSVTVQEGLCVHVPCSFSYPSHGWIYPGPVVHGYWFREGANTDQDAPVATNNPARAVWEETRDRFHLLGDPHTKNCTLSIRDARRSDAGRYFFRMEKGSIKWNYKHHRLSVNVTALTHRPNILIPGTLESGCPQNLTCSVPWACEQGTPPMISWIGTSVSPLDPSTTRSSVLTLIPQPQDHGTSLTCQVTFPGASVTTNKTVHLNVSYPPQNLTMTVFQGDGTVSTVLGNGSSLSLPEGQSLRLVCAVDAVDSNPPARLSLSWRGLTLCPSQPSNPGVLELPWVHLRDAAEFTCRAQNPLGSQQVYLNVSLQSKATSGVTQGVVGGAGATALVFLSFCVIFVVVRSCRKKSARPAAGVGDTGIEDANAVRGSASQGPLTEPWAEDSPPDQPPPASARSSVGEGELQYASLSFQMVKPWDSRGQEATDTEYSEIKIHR
B-cell receptor CD22 (Homo sapiens), sequence (P20273 whole entry, the tested form may be a part): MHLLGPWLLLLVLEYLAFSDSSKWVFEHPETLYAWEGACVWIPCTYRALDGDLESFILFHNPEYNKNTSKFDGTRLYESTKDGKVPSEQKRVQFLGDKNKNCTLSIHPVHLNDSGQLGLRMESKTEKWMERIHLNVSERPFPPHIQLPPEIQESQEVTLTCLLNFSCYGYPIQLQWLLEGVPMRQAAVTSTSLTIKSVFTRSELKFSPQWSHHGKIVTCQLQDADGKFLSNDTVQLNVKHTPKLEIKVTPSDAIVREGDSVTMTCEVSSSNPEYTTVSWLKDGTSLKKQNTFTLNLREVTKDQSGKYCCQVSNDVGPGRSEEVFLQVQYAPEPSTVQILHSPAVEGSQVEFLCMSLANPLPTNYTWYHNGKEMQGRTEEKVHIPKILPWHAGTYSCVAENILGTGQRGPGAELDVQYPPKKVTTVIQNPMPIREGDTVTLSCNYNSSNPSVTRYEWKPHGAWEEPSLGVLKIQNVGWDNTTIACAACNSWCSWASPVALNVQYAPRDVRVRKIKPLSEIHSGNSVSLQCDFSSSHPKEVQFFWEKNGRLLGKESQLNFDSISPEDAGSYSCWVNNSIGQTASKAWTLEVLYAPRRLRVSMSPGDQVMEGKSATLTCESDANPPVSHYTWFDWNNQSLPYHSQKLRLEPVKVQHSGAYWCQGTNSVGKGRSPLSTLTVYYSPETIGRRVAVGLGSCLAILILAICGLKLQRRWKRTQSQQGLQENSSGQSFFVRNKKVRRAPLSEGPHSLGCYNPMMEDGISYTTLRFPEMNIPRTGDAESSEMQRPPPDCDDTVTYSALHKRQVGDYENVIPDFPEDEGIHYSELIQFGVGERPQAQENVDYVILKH
T1 sequence (Q9Y286 whole entry, the tested form may be a part): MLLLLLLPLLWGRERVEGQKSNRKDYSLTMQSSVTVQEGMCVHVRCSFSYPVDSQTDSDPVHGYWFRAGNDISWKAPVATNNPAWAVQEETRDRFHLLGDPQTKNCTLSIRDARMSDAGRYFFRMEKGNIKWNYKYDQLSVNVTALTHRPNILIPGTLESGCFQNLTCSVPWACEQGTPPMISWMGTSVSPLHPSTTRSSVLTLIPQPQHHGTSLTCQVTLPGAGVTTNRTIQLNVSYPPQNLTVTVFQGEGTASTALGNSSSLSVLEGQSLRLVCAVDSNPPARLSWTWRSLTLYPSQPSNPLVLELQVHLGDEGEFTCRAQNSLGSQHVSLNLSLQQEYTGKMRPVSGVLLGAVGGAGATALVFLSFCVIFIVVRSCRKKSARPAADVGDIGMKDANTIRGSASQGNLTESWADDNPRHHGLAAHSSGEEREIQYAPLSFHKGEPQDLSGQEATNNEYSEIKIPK

In the case of `CC(=O)N[C@H]1[C@H]([C@@H](O)[C@@H](CO)O[C@]2(C(=O)O)C[C@H](O)[C@@H](NC(C)=O)[C@H]([C@H](O)[C@H](O)CO)O2)O[C@@](O[C@H]2[C@@H](O)[C@@H](CO)O[C@@H](O[C@H]3[C@H](O)[C@@H](O)[C@H](OCCCCCCN=[N+]=[N-])O[C@@H]3CO)[C@@H]2O)(C(=O)O)C[C@@H]1O`, the Kd – broadly, a measure of binding affinity in units of concentration – in assay [1] is 32.7 nM; in assay [2], 60 nM. The outcome in assay [3] was Active.
Turning to `CC(=O)N[C@H]1[C@H]([C@@H](O)[C@@H](CO)O[C@]2(C(=O)O)C[C@H](O)[C@@H](NC(C)=O)[C@H]([C@@H](O)[C@@H](CO)O[C@]3(C(=O)O)C[C@H](O)[C@@H](NC(C)=O)[C@H]([C@H](O)[C@H](O)CO)O3)O2)O[C@@](O[C@H]2[C@@H](O)[C@@H](CO)O[C@@H](O[C@H]3[C@H](O)[C@@H](O)[C@H](OCCCCCCN=[N+]=[N-])O[C@@H]3CO)[C@@H]2O)(C(=O)O)C[C@@H]1O`, the Kd in assay [1] worked out at 48.7 nM.
`CC(=O)N[C@H]1[C@H](OCCCCCCN=[N+]=[N-])O[C@H](CO)[C@@H](O[C@@H]2O[C@H](CO)[C@H](O)[C@H](O[C@@H]3O[C@H](CO)[C@@H](O[C@@H]4O[C@H](CO)[C@H](O)[C@H](O[C@]5(C(=O)O)C[C@H](O)[C@@H](NC(C)=O)[C@H]([C@@H](O)[C@@H](CO)O[C@]6(C(=O)O)C[C@H](O)[C@@H](NC(C)=O)[C@H]([C@H](O)[C@H](O)CO)O6)O5)[C@H]4O)[C@H](O)[C@H]3NC(C)=O)[C@H]2O)[C@@H]1O`: the outcome in assay [4] was inactive.
In the case of `CC(=O)N[C@H]1[C@H](OCCCCCCN=[N+]=[N-])O[C@H](CO)[C@@H](O[C@@H]2O[C@H](CO[C@]3(C(=O)O)C[C@H](O)[C@@H](NC(C)=O)[C@H]([C@H](O)[C@H](O)CO)O3)[C@H](O)[C@H](O[C@]3(C(=O)O)C[C@H](O)[C@@H](NC(C)=O)[C@H]([C@H](O)[C@H](O)CO)O3)[C@H]2O)[C@@H]1O`, the Kd in assay [1] came to 38.7 nM. The result in assay [5], in assay [6], in assay [3] and in assay [4] was Active. Also, the outcome in assay [7] was inactive.
Consider `CC(=O)N[C@H]1[C@H](OCCCCCCN=[N+]=[N-])O[C@H](CO)[C@@H](O[C@@H]2O[C@H](CO)[C@H](O)[C@H](O[C@]3(C(=O)O)C[C@H](O)[C@@H](NC(C)=O)[C@H]([C@@H](O)[C@@H](CO)O[C@]4(C(=O)O)C[C@H](O)[C@@H](NC(C)=O)[C@H]([C@H](O)[C@H](O)CO)O4)O3)[C@H]2O)[C@@H]1O`, for which the equilibrium dissociation constant (Kd) in assay [1] is 43.3 nM. In addition, in assay [3], the outcome was Active.
Take `CC(=O)N[C@H]1[C@H](OCCCCCCN=[N+]=[N-])O[C@H](CO)[C@@H](O[C@@H]2O[C@H](CO)[C@H](O)[C@H](O[C@]3(C(=O)O)C[C@H](O)[C@@H](NC(C)=O)[C@H]([C@H](O)[C@H](O)CO)O3)[C@H]2O)[C@@H]1O`: the result in assay [5] and in assay [3] was Active. For the same compound, in assay [4], the result was inactive.
For `CC(=O)N[C@H]1[C@H](OCCCCCCN=[N+]=[N-])O[C@H](CO)[C@@H](O[C@@H]2O[C@H](CO)[C@H](O)[C@H](O[C@@H]3O[C@H](CO)[C@@H](O)[C@@H](O[C@@H]4O[C@H](CO[C@]5(C(=O)O)C[C@H](O)[C@@H](NC(C)=O)[C@H]([C@H](O)[C@H](O)CO)O5)[C@H](O)[C@H](O[C@]5(C(=O)O)C[C@H](O)[C@@H](NC(C)=O)[C@H]([C@H](O)[C@H](O)CO)O5)[C@H]4O)[C@H]3NC(C)=O)[C@H]2O)[C@@H]1O`, the outcome in assay [6] and in assay [7] was inactive.
On to `CC(=O)N[C@H]1[C@H]([C@H](O)[C@H](O)CO)O[C@@](OC[C@H]2O[C@@H](O[C@H]3[C@H](O)[C@@H](O)[C@H](OCCCCCCN=[N+]=[N-])O[C@@H]3CO)[C@H](O)[C@@H](O[C@]3(C(=O)O)C[C@H](O)[C@@H](NC(C)=O)[C@H]([C@H](O)[C@H](O)CO)O3)[C@H]2O)(C(=O)O)C[C@@H]1O`, for which, in assay [1], the dissociation constant Kd worked out at 26.8 nM. Moreover, the outcome in assay [6], in assay [3] and in assay [4] was Active. Also, the outcome in assay [7] was inactive.
Consider `CC(=O)N[C@H]1[C@H](OCCCCCCN=[N+]=[N-])O[C@H](CO)[C@@H](O[C@@H]2O[C@H](CO)[C@H](O)[C@H](O[C@]3(C(=O)O)C[C@H](O)[C@@H](NC(C)=O)[C@H]([C@H](O)[C@H](O)CO)O3)[C@H]2O)[C@@H]1O[C@@H]1O[C@@H](C)[C@@H](O)[C@@H](O)[C@@H]1O`, for which the outcome in assay [5] was Active.
Take `CC(=O)N[C@H]1[C@H]([C@H](O)[C@H](O)CO)O[C@@](OC[C@H]2O[C@@H](O[C@H]3[C@H](O)[C@@H](O)[C@H](OCCCCCCN=[N+]=[N-])O[C@@H]3CO)[C@H](O)[C@@H](O)[C@H]2O)(C(=O)O)C[C@@H]1O`: the result in assay [5], in assay [7] and in assay [4] was Active.
As to `CC(=O)N[C@H]1[C@H]([C@H](O)[C@H](O)CO)O[C@@](O[C@H]2[C@@H](O)[C@@H](CO)O[C@@H](O[C@H]3[C@H](O)[C@@H](O)[C@H](OCCCCCCN=[N+]=[N-])O[C@@H]3CO)[C@@H]2O)(C(=O)O)C[C@@H]1O`, in assay [5], the outcome was Active. In addition, in assay [4], the outcome was inactive.
Turning to `CC(=O)N[C@H]1[C@H](OCCCCCCN=[N+]=[N-])O[C@H](CO)[C@@H](O[C@@H]2O[C@H](CO[C@]3(C(=O)O)C[C@H](O)[C@@H](NC(C)=O)[C@H]([C@H](O)[C@H](O)CO)O3)[C@H](O)[C@H](O[C@@H]3O[C@H](CO)[C@@H](O)[C@H](O)[C@H]3NC(C)=O)[C@H]2O)[C@@H]1O`, the outcome in assay [5] was Active. In addition, the result in assay [7] was inactive.
Take `CC(=O)N[C@H]1[C@H](OCCCCCCN=[N+]=[N-])O[C@H](CO)[C@@H](O[C@@H]2O[C@H](CO)[C@H](O)[C@H](O[C@@H]3O[C@H](CO)[C@@H](O)[C@@H](O[C@@H]4O[C@H](CO)[C@H](O)[C@H](O[C@@H]5O[C@H](CO)[C@@H](O)[C@@H](O[C@@H]6O[C@H](CO[C@]7(C(=O)O)C[C@H](O)[C@@H](NC(C)=O)[C@H]([C@H](O)[C@H](O)CO)O7)[C@H](O)[C@H](O)[C@H]6O)[C@H]5NC(C)=O)[C@H]4O)[C@H]3NC(C)=O)[C@H]2O)[C@@H]1O`: the outcome in assay [5] and in assay [7] was Active. Besides, the result in assay [4] was inactive.
In the case of `CC(=O)N[C@H]1[C@H](OCCCCCCN=[N+]=[N-])O[C@H](CO)[C@@H](O[C@@H]2O[C@H](CO)[C@H](O)[C@H](O[C@@H]3O[C@H](CO)[C@@H](O)[C@@H](O[C@@H]4O[C@H](CO[C@]5(C(=O)O)C[C@H](O)[C@@H](NC(C)=O)[C@H]([C@H](O)[C@H](O)CO)O5)[C@H](O)[C@H](O)[C@H]4O)[C@H]3NC(C)=O)[C@H]2O)[C@@H]1O`, the outcome in assay [5] and in assay [7] was Active. The result in assay [4] was inactive.
As for `CC(=O)N[C@H]1[C@H](OCCCCCCN=[N+]=[N-])O[C@H](CO)[C@@H](O[C@@H]2O[C@H](CO)[C@H](O)[C@H](O[C@]3(C(=O)O)C[C@H](O)[C@@H](NC(C)=O)[C@H]([C@@H](O)[C@@H](CO)O[C@]4(C(=O)O)C[C@H](O)[C@@H](NC(C)=O)[C@H]([C@@H](O)[C@@H](CO)O[C@]5(C(=O)O)C[C@H](O)[C@@H](NC(C)=O)[C@H]([C@H](O)[C@H](O)CO)O5)O4)O3)[C@H]2O)[C@@H]1O`, the Kd in assay [1] turned out to be 54.1 nM.

Values taken from ChEMBL document CHEMBL4364321, “Expedient assembly of Oligo-LacNAcs by a sugar nucleotide regeneration system: Finding the role of tandem LacNAc and sialic acid position towards siglec binding” (Eur J Med Chem, 2019).
